Laboratory results reported in ChEMBL document CHEMBL1139474, “Cellular apoptosis and cytotoxicity of phenolic compounds: a quantitative structure-activity relationship study” (J Med Chem, 2005).

Key:
L1210 [1] = test: Cytotoxicity against mouse L1210 cells; details: mouse, l1210
L1210 [2] = test: Activity against caspase-mediated apoptosis in mouse L1210 cells at 0.1 mM; format: functional
L1210 [3] = test: Activity against caspase-mediated apoptosis in mouse L1210 cells; format: functional
[4] = Cytotoxicity against human CEM/VLB cells
CCRF-CEM = test: Cytotoxicity against human CCRF-CEM cells
HL-60 = test: Cytotoxicity against human HL60 cells; format: cell-based
Method in brief: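 HL-60 cells grown at 37 °C in RPMI with L-glutamine and 10% FBS, then seeded at (2–5) × 10⁴ cells/mL, in duplicate, at eight or more concentrations. Compounds were diluted in unsupplemented RPMI and added 1:10. After 48 h of continuous exposure, CyQUANT GR nucleic-acid dye fluorescence was read (ex 485/em 530 nm). IC50 is the concentration giving 50% lower fluorescence than controls, taken from the dose-response curve.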

| SMILES | log(1/ID50) (L1210 [1]) | Activity (L1210 [2]) | log(1/ID50) (L1210 [3]) | other results |
| --- | --- | --- | --- | --- |
| Cc1cc([N+](=O)[O-])ccc1O | 3.49 | – | – | – |
| CC(C)(C)c1ccccc1O | 4 | <15% | 2.42 | – |
| Cc1cc(C)c(O)c(C)c1 | 3.2 | – | – | – |
| NC(=O)c1ccc(O)cc1 | 2.48 | <15% | – | log(1/ID50) [4]: 2.38; log(1/ID50) (CCRF-CEM): 2.23 |
| CCCCCCCc1ccc(O)cc1 | 4.49 | <15% | – | – |
| CCCCc1ccc(O)cc1 | 4.33 | <15% | – | – |
| CCCCCc1ccc(O)cc1 | 4.47 | <15% | – | – |
| Cc1ccc(O)c(O)c1 | 5.03 | – | – | – |
| CC(C)(C)c1ccc(O)cc1 | – | <15% | – | – |
| Oc1cccc(Br)c1 | 3.82 | <15% | 1 | – |
| Oc1ccccc1Br | 3.44 | <15% | – | – |
| N#Cc1ccccc1O | 3.3 | <15% | – | – |
| COc1cc(C)cc(OC)c1O | 2.89 | – | 2.4 | – |
| Oc1ccccc1C(F)(F)F | 3.22 | <15% | – | – |
| Cc1cc(Br)ccc1O | 3.46 | – | – | – |
| COc1ccc(O)c(C)c1 | 3.39 | – | – | – |
| Oc1ccccc1F | 3.2 | <15% | – | – |
| CC(=O)Oc1cc(C(C)(C)C)c(O)c(C(C)(C)C)c1 | 4.35 | – | 2.8 | – |
| CCc1ccc(O)c(C(C)(C)C)c1 | 3.8 | – | – | – |
| CCCCOc1ccc(O)cc1 | 5.2 | <15% | 0.14 | – |
| Cc1ccc(O)c(N)c1 | – | – | 2.09 | – |
| NS(=O)(=O)c1ccc(O)cc1 | 2.5 | <15% | – | log(1/ID50) [4]: 2.11; log(1/ID50) (CCRF-CEM): 2.31 |
| COc1cc(N)cc(OC)c1O | 5.52 | – | 3.1 | – |
| Cc1cc(F)ccc1O | 3.09 | – | – | – |
| CCCCc1ccc(O)cc1.Cl | – | <15% | – | log(1/ID50) (HL-60): 3.52 |

| SMILES | log(1/ID50) (L1210 [1]) | Activity (L1210 [2]) | log(1/ID50) (L1210 [3]) | other results |
| --- | --- | --- | --- | --- |
| CC(C)(C)c1cc([N+](=O)[O-])cc(C(C)(C)C)c1O | 4.9 | – | 2.49 | – |
| CC(C)(C)c1cccc(O)c1 | 3.88 | <15% | – | – |
| COc1cc(/C=C/C=O)cc(OC)c1O | 4.25 | – | 2.6 | – |
| CC(C)(C)c1ccc(O)cc1.Cl | – | <15% | – | – |
| CC(C)(C)c1cc(C#N)cc(C(C)(C)C)c1O | 4.68 | – | 2.88 | – |
| CC(C)(C)c1cc(CO)cc(C(C)(C)C)c1O | 3.88 | – | 2.39 | – |
| CN(C)c1cccc(O)c1 | 4.11 | <15% | – | – |
| COc1cc(OC)c(O)c(OC)c1 | – | – | 2.2 | – |
| CSc1ccccc1O | 3.7 | <15% | – | – |
| NC(=O)Nc1ccccc1O | 3.5 | <15% | – | – |
| CCCCCCOc1ccc(O)cc1 | 5.5 | <15% | – | log(1/ID50) [4]: 5.37; log(1/ID50) (CCRF-CEM): 5.34 |
| Oc1ccccc1I | 3.95 | <15% | 2.38 | – |
| CCCc1ccccc1O | 3.49 | <15% | 2.16 | – |
| CCc1cc(C(C)(C)C)c(O)c(C(C)(C)C)c1 | 3.91 | – | 2.43 | – |
| CC(C)(C)c1cc(C=O)cc(C(C)(C)C)c1O | 4.06 | – | 2.49 | – |
| CC(=O)c1cc(C(C)(C)C)c(O)c(C(C)(C)C)c1 | 3.94 | – | 2.41 | – |
| CC(C)(C)c1cccc(C(C)(C)C)c1O | 3.85 | – | 1.9 | – |
| Cc1ccc(O)c(C(C)(C)C)c1 | 3.8 | – | – | – |
| N#Cc1cccc(O)c1 | 3.11 | <15% | 1.11 | – |
| Cc1cccc(C(C)(C)C)c1O | 3.73 | – | – | – |
| CC(C)(C)c1ccc(O)c(C(C)(C)C)c1 | 4.24 | – | – | – |
| Cc1ccc(O)c(C)c1 | 3.04 | – | – | – |
| CCc1cccc(CC)c1O | 3.26 | – | – | – |
| CC(C)c1ccccc1O | 3.5 | <15% | 2.38 | – |
